Results from paper PMC3902791 (Molecular imaging and biology : MIB : the official …, 2012).
“And” between values parts separate entries of the source, which are not always exact repeats. Equal entries are not always repeated. Where two headings read alike, the source gives them in different places.

Parameters: species or system human
Outline: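 Organ time–activity curves came from whole-body scan VOI data. These were fitted mono-exponentially in five animals; in the sixth, with two scans, a linear fit to the log values was used. Time-integrated activity coefficients were scaled by the ratio of body-mass-normalised human to CT-derived macaque organ masses. Intestinal values were split in thirds across small intestine, ULI and LLI. Organ doses (mSv/MBq) were computed per animal with the OLINDA/EXM 1.1 adult male model.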

## O=C(O)C[18F] [^18F-FACE, ^18F-fluoroacetate]
All, Mean±SD
  Dose to adult human model, Total body: 0.011±0.002 mSv/MBq
  ED effective dose, adult human model: 0.0211 mSv/MBq and 0.021±0.004 mSv/MBq
  EDE effective dose equivalent, adult human model: 0.023±0.004 mSv/MBq
  Organ dose to adult human model, Adrenals: 0.013±0.002 mSv/MBq
  Organ dose to adult human model, Brain: 0.00762 mSv/MBq and 0.008±0.002 mSv/MBq
  Organ dose to adult human model, Breasts: 0.00774 mSv/MBq and 0.008±0.001 mSv/MBq
  Organ dose to adult human model, Gallbladder wall: 0.0288 mSv/MBq and 0.029±0.010 mSv/MBq
  Organ dose to adult human model, Heart wall: 0.025±0.010 mSv/MBq
  Organ dose to adult human model, Kidneys: 0.0342 mSv/MBq and 0.034±0.008 mSv/MBq
  Organ dose to adult human model, LLI wall (lower large intestine): 0.075±0.027 mSv/MBq
  Organ dose to adult human model, Liver: 0.0307 mSv/MBq and 0.031±0.021 mSv/MBq
  Organ dose to adult human model, Lungs: 0.010±0.002 mSv/MBq
  Organ dose to adult human model, Muscle: 0.010±0.002 mSv/MBq
  Organ dose to adult human model, Osteogenic cells: 0.014±0.003 mSv/MBq
  Organ dose to adult human model, Ovaries: 0.016±0.002 mSv/MBq
  Organ dose to adult human model, Pancreas: 0.013±0.002 mSv/MBq
  Organ dose to adult human model, Red marrow: 0.0102 mSv/MBq and 0.010±0.002 mSv/MBq
  Organ dose to adult human model, Skin: 0.007±0.001 mSv/MBq
  Organ dose to adult human model, Small intestine: 0.037±0.011 mSv/MBq
  Organ dose to adult human model, Spleen: 0.011±0.002 mSv/MBq
  Organ dose to adult human model, Stomach wall: 0.012±0.002 mSv/MBq
  Organ dose to adult human model, Testes: 0.009±0.001 mSv/MBq
  Organ dose to adult human model, Thymus: 0.010±0.002 mSv/MBq
  Organ dose to adult human model, Thyroid: 0.00888 mSv/MBq and 0.009±0.002 mSv/MBq
  Organ dose to adult human model, ULI wall (upper large intestine): 0.056±0.019 mSv/MBq
  Organ dose to adult human model, Urinary bladder wall: 0.021±0.010 mSv/MBq
  Organ dose to adult human model, Uterus: 0.014±0.003 mSv/MBq
Female, Mean±SD
  Dose to adult human model, Total body: 0.010±0.002 mSv/MBq
  ED effective dose, adult human model: 0.018±0.001 mSv/MBq
  EDE effective dose equivalent, adult human model: 0.020±0.001 mSv/MBq
  Organ dose to adult human model, Adrenals: 0.012±0.002 mSv/MBq
  Organ dose to adult human model, Brain: 0.007±0.002 mSv/MBq
  Organ dose to adult human model, Breasts: 0.007±0.002 mSv/MBq
  Organ dose to adult human model, Gallbladder wall: 0.031±0.013 mSv/MBq
  Organ dose to adult human model, Heart wall: 0.019±0.006 mSv/MBq
  Organ dose to adult human model, Kidneys: 0.031±0.010 mSv/MBq
  Organ dose to adult human model, LLI wall (lower large intestine): 0.058±0.005 mSv/MBq
  Organ dose to adult human model, Liver: 0.021 ±0.009 mSv/MBq
  Organ dose to adult human model, Lungs: 0.009±0.002 mSv/MBq
  Organ dose to adult human model, Muscle: 0.009±0.002 mSv/MBq
  Organ dose to adult human model, Osteogenic cells: 0.014±0.004 mSv/MBq
  Organ dose to adult human model, Ovaries: 0.016±0.002 mSv/MBq
  Organ dose to adult human model, Pancreas: 0.012±0.002 mSv/MBq
  Organ dose to adult human model, Red marrow: 0.009±0.002 mSv/MBq
  Organ dose to adult human model, Skin: 0.007±0.002 mSv/MBq
  Organ dose to adult human model, Small intestine: 0.030±0.002 mSv/MBq
  Organ dose to adult human model, Spleen: 0.010±0.003 mSv/MBq
  Organ dose to adult human model, Stomach wall: 0.011±0.002 mSv/MBq
  Organ dose to adult human model, Thymus: 0.009±0.002 mSv/MBq
  Organ dose to adult human model, Thyroid: 0.009±0.003 mSv/MBq
  Organ dose to adult human model, ULI wall (upper large intestine): 0.044±0.003 mSv/MBq
  Organ dose to adult human model, Urinary bladder wall: 0.017±0.004 mSv/MBq
  Organ dose to adult human model, Uterus: 0.014±0.003 mSv/MBq
Male, Mean±SD
  Dose to adult human model, Total body: 0.012±0.001 mSv/MBq
  ED effective dose, adult human model: 0.025±0.003 mSv/MBq
  EDE effective dose equivalent, adult human model: 0.027±0.003 mSv/MBq
  Organ dose to adult human model, Adrenals: 0.014±0.002 mSv/MBq
  Organ dose to adult human model, Brain: 0.008±0.001 mSv/MBq
  Organ dose to adult human model, Breasts: 0.008±0.001 mSv/MBq
  Organ dose to adult human model, Gallbladder wall: 0.027±0.008 mSv/MBq
  Organ dose to adult human model, Heart wall: 0.031±0.010 mSv/MBq
  Organ dose to adult human model, Kidneys: 0.037±0.008 mSv/MBq
  Organ dose to adult human model, LLI wall (lower large intestine): 0.091±0.031 mSv/MBq
  Organ dose to adult human model, Liver: 0.040±0.026 mSv/MBq
  Organ dose to adult human model, Lungs: 0.010±0.001 mSv/MBq
  Organ dose to adult human model, Muscle: 0.010±0.001 mSv/MBq
  Organ dose to adult human model, Osteogenic cells: 0.015±0.001 mSv/MBq
  Organ dose to adult human model, Pancreas: 0.015±0.001 mSv/MBq
  Organ dose to adult human model, Red marrow: 0.011±0.001 mSv/MBq
  Organ dose to adult human model, Skin: 0.008±0.001 mSv/MBq
  Organ dose to adult human model, Small intestine: 0.044±0.012 mSv/MBq
  Organ dose to adult human model, Spleen: 0.012±0.001 mSv/MBq
  Organ dose to adult human model, Stomach wall: 0.013±0.001 mSv/MBq
  Organ dose to adult human model, Testes: 0.009±0.001 mSv/MBq
  Organ dose to adult human model, Thymus: 0.010±0.001 mSv/MBq
  Organ dose to adult human model, Thyroid: 0.009±0.001 mSv/MBq
  Organ dose to adult human model, ULI wall (upper large intestine): 0.068±0.021 mSv/MBq
  Organ dose to adult human model, Urinary bladder wall: 0.025±0.015 mSv/MBq
Administration of 185–370 MBq
  estimated effective dose for an adult human: 3.90–7.81 mSv
Adult male model
  radiation absorbed dose, intestines: 0.0366–0.0745 mSv/MBq
From animal 1, male
  Dose to adult human model, Total body: 0.012 mSv/MBq
  ED effective dose, adult human model: 0.022 mSv/MBq
  EDE effective dose equivalent, adult human model: 0.024 mSv/MBq
  Organ dose to adult human model, Adrenals: 0.016 mSv/MBq
  Organ dose to adult human model, Brain: 0.007 mSv/MBq
  Organ dose to adult human model, Breasts: 0.008 mSv/MBq
  Organ dose to adult human model, Gallbladder wall: 0.031 mSv/MBq
  Organ dose to adult human model, Heart wall: 0.035 mSv/MBq
  Organ dose to adult human model, Kidneys: 0.046 mSv/MBq
  Organ dose to adult human model, LLI wall (lower large intestine): 0.058 mSv/MBq
  Organ dose to adult human model, Liver: 0.067 mSv/MBq
  Organ dose to adult human model, Lungs: 0.011 mSv/MBq
  Organ dose to adult human model, Muscle: 0.010 mSv/MBq
  Organ dose to adult human model, Osteogenic cells: 0.014 mSv/MBq
  Organ dose to adult human model, Pancreas: 0.016 mSv/MBq
  Organ dose to adult human model, Red marrow: 0.011 mSv/MBq
  Organ dose to adult human model, Skin: 0.007 mSv/MBq
  Organ dose to adult human model, Small intestine: 0.031 mSv/MBq
  Organ dose to adult human model, Spleen: 0.012 mSv/MBq
  Organ dose to adult human model, Stomach wall: 0.013 mSv/MBq
  Organ dose to adult human model, Testes: 0.009 mSv/MBq
  Organ dose to adult human model, Thymus: 0.010 mSv/MBq
  Organ dose to adult human model, Thyroid: 0.009 mSv/MBq
  Organ dose to adult human model, ULI wall (upper large intestine): 0.045 mSv/MBq
  Organ dose to adult human model, Urinary bladder wall: 0.042 mSv/MBq
From animal 2, male
  Dose to adult human model, Total body: 0.012 mSv/MBq
  ED effective dose, adult human model: 0.025 mSv/MBq
  EDE effective dose equivalent, adult human model: 0.027 mSv/MBq
  Organ dose to adult human model, Adrenals: 0.014 mSv/MBq
  Organ dose to adult human model, Brain: 0.007 mSv/MBq
  Organ dose to adult human model, Breasts: 0.008 mSv/MBq
  Organ dose to adult human model, Gallbladder wall: 0.033 mSv/MBq
  Organ dose to adult human model, Heart wall: 0.038 mSv/MBq
  Organ dose to adult human model, Kidneys: 0.032 mSv/MBq
  Organ dose to adult human model, LLI wall (lower large intestine): 0.096 mSv/MBq
  Organ dose to adult human model, Liver: 0.041 mSv/MBq
